Measurements as given in ChEMBL document CHEMBL1131019, “Minimal-size, constrained corticotropin-releasing factor agonists with i-(i+3) Glu-Lys and Lys-Glu bridges” (1998).

Legend:
Format in all cases: functional, Pituitary gland cell
Rattus norvegicus [1] = species: Rattus norvegicus; assay: Agonist activity by measuring release of ACTH by rat pituitary cells in culture relative to ovine Corticotropin-Releasing factor (CRF)
How it was run: (§1)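 Male Sprague–Dawley rat anterior pituitary cells, collagenase-dissociated, plated at 0.16 × 10⁶ cells/well in 2% FBS medium. After 3 days, washed into 0.1% BSA medium, preincubated 1 h, washed again, then exposed to peptide for 3 h. Medium ACTH measured by radioimmunoassay.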

Rattus norvegicus [2] = species: Rattus norvegicus; assay: Percent in vito intrinsic activity (IA) was evaluated in pituitary cell culture assay
How it was run: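 ACTH release assay in cultured rat anterior pituitary cells from male Sprague–Dawley rats: 3-day culture, 1 h preincubation in 0.1% BSA medium, 3 h peptide exposure, ACTH in medium by radioimmunoassay. Intrinsic activity = ACTH released at maximal analogue dose divided by ACTH released at maximal CRF dose, ×100.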

Rattus norvegicus [3] = species: Rattus norvegicus; assay: In vitro for agonist activity by measuring release of ACTH by rat pituitary cells in culture relative to human Corticotropin-Releasing factor (CRF); how it was run: as §1

Compound | Potency (Rattus norvegicus [1]) | IA (Rattus norvegicus [2]) [%] | Potency (Rattus norvegicus [3])
CCCC[C@H](NC(=O)[C@H](CCC(=O)O)NC(=O)[C@H](CC(C)C)NC(=O)[C@@H](NC(=O)[C@H](CCC(=O)O)NC(=O)[C@H](CCCN=C(N)N)NC(=O)[C@H](CC(C)C)NC(=O)[C@@H]1CCC(=O)NCCCC[C@H](NC(=O)[C@H](CC(C)C)NC(=O)[C@H](CC(=O)O)NC(=O)[C@H](CC(C)C)NC(=O)[C@H](CO)NC(=O)[C@@H](NC(=O)[C@@H]2CCCN2C(=O)[C@@H]2CCCN2C(C)=O)[C@@H](C)CC)C(=O)N[C@H](Cc2ccccc2)C(=O)N[C@@H](Cc2c[nH]cn2)C(=O)N1)C(C)C)C(=O)N[C@@H](C)C(=O)N[C@@H](CCCN=C(N)N)C(=O)N[C@@H](C)C(=O)N[C@@H](CCC(=O)O)C(=O)N[C@@H](CCC(N)=O)C(=O)N[C@@H](CC(C)C)C(=O)N[C@@H](C)C(=O)N[C@@H](CCC(N)=O)C(=O)N[C@@H](CCC(N)=O)C(=O)N[C@@H](C)C(=O)N[C@@H](Cc1c[nH]cn1)C(=O)N[C@@H](CO)C(=O)N[C@@H](CC(N)=O)C(=O)N[C@@H](CCCN=C(N)N)C(=O)N[C@@H](CCCCN)C(=O)N[C@@H](CC(C)C)C(=O)N[C@@H](CCCC)C(=O)N[C@@H](CCC(=O)O)C(=O)N[C@H](C(=O)N[C@H](C(N)=O)[C@@H](C)CC)[C@@H](C)CC | 0.0004 | – | –
CCCC[C@H](NC(=O)[C@H](CCC(=O)O)NC(=O)[C@H](CC(C)C)NC(=O)[C@H](CCCC)NC(=O)[C@H](CCC(=O)O)NC(=O)[C@H](CCCN=C(N)N)NC(=O)[C@H](CC(C)C)NC(=O)[C@H](CC(C)C)NC(=O)[C@H](Cc1c[nH]cn1)NC(=O)[C@@H](Cc1ccccc1)NC(=O)[C@@H](NC(=O)[C@H](CC(C)C)NC(=O)[C@H](CC(=O)O)NC(=O)[C@H](CC(C)C)NC(C)=O)[C@@H](C)O)C(=O)N[C@@H](C)C(=O)N[C@@H](CCCCN)C(=O)N[C@@H](C)C(=O)N[C@@H](CCC(=O)O)C(=O)N[C@@H](CCC(N)=O)C(=O)N[C@@H](CCC(=O)O)C(=O)N[C@@H](C)C(=O)N[C@@H](CCC(=O)O)C(=O)N1C(=O)[C@H](C)NC(=O)[C@H](C)NC(=O)[C@@H](N)CCC(=O)NCCCC[C@H]1C(=O)N[C@@H](CC(N)=O)C(=O)N[C@@H](CCCN=C(N)N)C(=O)N[C@@H](CC(C)C)C(=O)N[C@@H](CC(C)C)C(=O)N[C@@H](CC(C)C)C(=O)N[C@@H](CCC(=O)O)C(=O)N[C@@H](CCC(=O)O)C(=O)N[C@@H](C)C(N)=O | – | 93 | 0.073
